# Tests used:
# Format in all cases: functional
# MCF7 = experiment: Growth inhibition of human MCF7 cells after 48 hrs by SRB assay; conditions: MCF7, 48 h
# Outline: (§1)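 NCI 60-cell-line screen. Cells grown in RPMI1640 with 5% fetal calf serum and 2 mM L-glutamine, with inoculum density set by cell line. Preincubated 24 h, then given compound in DMSO at 10^-4 to 10^-8 M (five 10-fold steps) for 48 h continuous exposure. Growth measured by SRB protein assay. GI50, TGI and LC50 reported as –log molar.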
# SK-OV-3 = experiment: Growth inhibition of human SKOV3 cells after 48 hrs by SRB assay; conditions: SK-OV-3, 48 h; outline: as §1
# UACC-62 = experiment: Growth inhibition of human UACC62 cells after 48 hrs by SRB assay; conditions: UACC-62, 48 h; outline: as §1
# TK-10 = experiment: Growth inhibition of human TK10 cells after 48 hrs by SRB assay; conditions: TK-10, 48 h; outline: as §1
# DU-145 = experiment: Growth inhibition of human DU145 cells after 48 hrs by SRB assay; conditions: DU-145, 48 h; outline: as §1
# NCI/ADR-RES = experiment: Growth inhibition of human NCI/ADR-RES cells after 48 hrs by SRB assay; outline: as §1
# OVCAR-8 = experiment: Growth inhibition of human OVCAR8 cells after 48 hrs by SRB assay; conditions: OVCAR-8, 48 h; outline: as §1
# SK-MEL-2 = experiment: Growth inhibition of human SK-MEL-2 cells after 48 hrs by SRB assay; conditions: SK-MEL-2, 48 h; outline: as §1
# NCI-H460 = experiment: Growth inhibition of human NCI-H460 cells after 48 hrs by SRB assay; conditions: NCI-H460, 48 h; outline: as §1
# Malme-3M = experiment: Growth inhibition of human MALME-3M cells after 48 hrs by SRB assay; outline: as §1
# HL-60(TB) = experiment: Growth inhibition of human HL-60(TB) cells after 48 hrs by SRB assay; conditions: HL-60, 48 h
# Outline: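 NCI 60-cell-line screen: cells grown in RPMI1640 with 5% fetal calf serum and 2 mM L-glutamine, preincubated 24 h, then exposed to compound in DMSO at five concentrations (10^-4 to 10^-8 M) for 48 h continuous exposure. Growth estimated by sulforhodamine B protein assay; reported as pGI50 (-log molar concentration inhibiting net cell growth by 50%).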
# IGROV-1 = experiment: Growth inhibition of human IGROV1 cells after 48 hrs by SRB assay; conditions: IGROV-1, 48 h; outline: as §1
# NCI-H322M = experiment: Growth inhibition of human NCI-H322M cells after 48 hrs by SRB assay; outline: as §1
# 786-0 = experiment: Growth inhibition of human 786-0 cells after 48 hrs by SRB assay; conditions: 786-0, 48 h; outline: as §1
# PC-3 = experiment: Growth inhibition of human PC3 cells after 48 hrs by SRB assay; conditions: PC-3, 48 h; outline: as §1
# OVCAR-4 = experiment: Growth inhibition of human OVCAR4 cells after 48 hrs by SRB assay; conditions: OVCAR-4, 48 h; outline: as §1
# SF-539 = experiment: Growth inhibition of human SF539 cells after 48 hrs by SRB assay; conditions: SF-539, 48 h; outline: as §1
# OVCAR-3 = experiment: Growth inhibition of human OVCAR-3 cells after 48 hrs by SRB assay; conditions: OVCAR-3, 48 h; outline: as §1
# RXF 393 = experiment: Growth inhibition of human RXF393 cells after 48 hrs by SRB assay; conditions: RXF 393, 48 h; outline: as §1
# SK-MEL-28 = experiment: Growth inhibition of human SK-MEL-28 cells after 48 hrs by SRB assay; conditions: SK-MEL-28, 48 h; outline: as §1
# CCRF-CEM = experiment: Growth inhibition of human CCRF-CEM cells after 48 hrs by SRB assay; outline: as §1
# [1] = Growth inhibition of human Hs 578T cells after 48 hrs by SRB assay; outline: as §1
# M14 = experiment: Growth inhibition of human M14 cells after 48 hrs by SRB assay; conditions: M14, 48 h; outline: as §1
# U-251 = experiment: Growth inhibition of human U251 cells after 48 hrs by SRB assay; conditions: U-251, 48 h; outline: as §1
# HCC 2998 = experiment: Growth inhibition of human HCC2998 cells after 48 hrs by SRB assay; conditions: HCC 2998, 48 h; outline: as §1
# CAKI-1 = experiment: Growth inhibition of human Caki1 cells after 48 hrs by SRB assay; conditions: CAKI-1, 48 h; outline: as §1
# SF-295 = experiment: Growth inhibition of human SF295 cells after 48 hrs by SRB assay; conditions: SF-295, 48 h; outline: as §1
# BT-549 = experiment: Growth inhibition of human BT549 cells after 48 hrs by SRB assay; conditions: BT-549, 48 h; outline: as §1
# SNB-75 = experiment: Growth inhibition of human SNB75 cells after 48 hrs by SRB assay; conditions: SNB-75, 48 h; outline: as §1
# [2] = Growth inhibition of human […] cells after 48 hrs by SRB assay; outline: as §1
# SR = experiment: Growth inhibition of human SR cells after 48 hrs by SRB assay; outline: as §1
# EKVX = experiment: Growth inhibition of human EKVX cells after 48 hrs by SRB assay; outline: as §1
# HOP-62 = experiment: Growth inhibition of human HOP62 cells after 48 hrs by SRB assay; conditions: HOP-62, 48 h; outline: as §1
# HCT-15 = experiment: Growth inhibition of human HCT15 cells after 48 hrs by SRB assay; conditions: HCT-15, 48 h; outline: as §1
# UO-31 = experiment: Growth inhibition of human UO31 cells after 48 hrs by SRB assay; conditions: UO-31, 48 h; outline: as §1
# SK-MEL-5 = experiment: Growth inhibition of human SK-MEL-5 cells after 48 hrs by SRB assay; conditions: SK-MEL-5, 48 h; outline: as §1
# MDA-MB-468 = experiment: Growth inhibition of human MDA-MB-468 cells after 48 hrs by SRB assay; conditions: MDA-MB-468, 48 h; outline: as §1
structure (smiles),measurement,setting,value
CCN(CC)c1ccc(C2=NN(C(C)=O)C(c3cc(OC)c(OC)c(OC)c3)C2)cc1 (stereo not drawn),GI50,MCF7,316 nM
same,TGI,MCF7; read-out: pTGI (converted),10 µM
same,GI50,SK-OV-3,398 nM
same,TGI,SK-OV-3; read-out: pTGI (converted),15.8 µM
same,GI50,UACC-62,316 nM
same,TGI,UACC-62; read-out: pTGI (converted),12.6 µM
same,GI50,TK-10,398 nM
same,TGI,TK-10; read-out: pTGI (converted),20 µM
same,GI50,DU-145,398 nM
same,TGI,DU-145; read-out: pTGI (converted),2000 nM
same,GI50,NCI/ADR-RES,200 nM
same,TGI,NCI/ADR-RES; read-out: pTGI (converted),501 nM
same,GI50,OVCAR-8,398 nM
same,TGI,OVCAR-8; read-out: pTGI (converted),5.01 µM
same,GI50,SK-MEL-2,501 nM
same,TGI,SK-MEL-2; read-out: pTGI (converted),39.8 µM
same,GI50,NCI-H460,398 nM
same,TGI,NCI-H460; read-out: pTGI (converted),2000 nM
same,GI50,Malme-3M,200 nM
same,TGI,Malme-3M; read-out: pTGI (converted),25.1 µM
same,GI50,HL-60(TB),126 nM
same,TGI,HL-60(TB); read-out: pTGI (converted),501 nM
same,GI50,IGROV-1,794 nM
same,TGI,IGROV-1; read-out: pTGI (converted),31.6 µM
same,GI50,NCI-H322M,501 nM
same,TGI,NCI-H322M; read-out: pTGI (converted),12.6 µM
same,GI50,786-0,501 nM
same,TGI,786-0; read-out: pTGI (converted),12.6 µM
same,GI50,PC-3,316 nM
same,TGI,PC-3; read-out: pTGI (converted),12.6 µM
same,GI50,OVCAR-4,631 nM
same,TGI,OVCAR-4; read-out: pTGI (converted),25.1 µM
same,GI50,SF-539,316 nM
same,TGI,SF-539; read-out: pTGI (converted),631 nM
same,GI50,OVCAR-3,398 nM
same,TGI,OVCAR-3; read-out: pTGI (converted),10 µM
same,GI50,RXF 393,398 nM
same,TGI,RXF 393; read-out: pTGI (converted),2510 nM
same,GI50,SK-MEL-28,794 nM
same,TGI,SK-MEL-28; read-out: pTGI (converted),20 µM
same,GI50,CCRF-CEM,316 nM
same,TGI,CCRF-CEM; read-out: pTGI (converted),1000 nM
same,GI50,[1],316 nM
same,TGI,[1]; read-out: pTGI (converted),25.1 µM
same,GI50,M14,398 nM
same,TGI,M14; read-out: pTGI (converted),3.16 µM
same,GI50,U-251,398 nM
same,TGI,U-251; read-out: pTGI (converted),12.6 µM
same,GI50,HCC 2998,794 nM
same,TGI,HCC 2998; read-out: pTGI (converted),7.94 µM
same,GI50,CAKI-1,126 nM
same,TGI,CAKI-1; read-out: pTGI (converted),20 µM
same,GI50,SF-295,200 nM
same,TGI,SF-295; read-out: pTGI (converted),631 nM
same,GI50,BT-549,631 nM
same,TGI,BT-549; read-out: pTGI (converted),5.01 µM
same,GI50,SNB-75,251 nM
same,TGI,SNB-75; read-out: pTGI (converted),631 nM
same,GI50,[2],158 nM
same,TGI,[2]; read-out: pTGI (converted),501 nM
same,GI50,SR,63.1 nM
same,TGI,SR; read-out: pTGI (converted),631 nM
same,GI50,EKVX,398 nM
same,TGI,EKVX; read-out: pTGI (converted),2510 nM
same,GI50,HOP-62,1580 nM
same,TGI,HOP-62; read-out: pTGI (converted),25.1 µM
same,GI50,HCT-15,398 nM
same,GI50,UO-31,398 nM
same,TGI,UO-31; read-out: pTGI (converted),15.8 µM
same,GI50,SK-MEL-5,398 nM
same,TGI,SK-MEL-5; read-out: pTGI (converted),3.98 µM
same,GI50,MDA-MB-468,251 nM
same,TGI,MDA-MB-468; read-out: pTGI (converted),631 nM
